Data from the EternaBench riboswitch data.

Tested on: MS2 coat protein
Test: apparent Kd, MS2 coat protein; higher = weaker binding; RNA-MaP array; FMN 200 µM where present
Summary of the method: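 Green signal was scaled to red-channel RNA signal and control-cluster median Fmax, and the apparent Kd was taken as the median of filtered per-cluster binding-curve fits. The binding series used SNAP-549-labelled MS2 coat protein from 0.7 or 1.5 nM, doubling to 3 µM, on designs transcribed by stalled E. coli RNA polymerase on Illumina sequencing-chip clusters. Each series ran without and then with constant ligand in 100 mM Tris-HCl pH 7.5, 80 mM KCl, 4 mM MgCl2, BSA, DTT, yeast tRNA and Tween-20.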

[1] = designed as: OFF switch for flavin mononucleotide, no ligand
[2] = ligand present: flavin mononucleotide, designed as: OFF switch for flavin mononucleotide
[3] = designed as: ON switch for flavin mononucleotide, no ligand
[4] = ligand present: flavin mononucleotide, designed as: ON switch for flavin mononucleotide

| Sequence | apparent Kd [1] [nM] | apparent Kd [2] [nM] | apparent Kd [3] [nM] | apparent Kd [4] [nM] |
| --- | --- | --- | --- | --- |
| GGUGGACAUGAGGAUCACCCAUGUGAGGAUAUCGGCCGGCUAGUGGCGGCUGGCUUCUCGAGAAGGCGCAUAGU | 47.2 | 62.9 |  |  |
| GUGUACGGAGGAUAUAUGUGGGCAGCAUACGCUGCAGCUUCACAUGAGGAUCACCCAUGUAGAAGGCUGUGCAC | 23.2 | 131 |  |  |
| UUAGAAUUGCAAGGAUAUCUAAUGUAGAUAGUAAGAGAAGGUGCUUGAUAGUUACAUGAGGAUCACCCAUGUAUUUGGGUUUAU |  |  | 395 | 375 |
| GUCGUGUGAGGAUAUGGAUAGAAGAAGUGAAAGUAAGCGACCUAGAAGGCACAUGAGGAUCACCCAUGUAUGUG | 45.3 | 75.6 |  |  |
| UUGAUAAGGAGAGGAUAUGGACAUGAGGAUCACCCAUGUACAUGGGAAUAUAUACUGAAUUUUUACUAGAAGGCUUACAUAUUU | 14.7 | 13 |  |  |
| AGUGUCAUCGAGAAGGACACGGACAUGAGGAUCACCCAUGUUCCAUGUUGUAGGAUAUCGAUGAUACAGCUACGUUUCGUAGCA |  |  | 5.01 | 4.5 |
| AGGUCAACCACAGGAUAUGGCUAGCAUAGCUAGCCAGAAGGGUGGUCGUAACUAUGUAAAUACAUGAGGAUCACCCAUGUAUCC |  |  | 134 | 25.4 |
| GAUCCACAUGAGGAUCACCCAUGUGAGGAUAUGUUGUUAGCUUUUUGCCGUAAGCCAUAUAGAAGGCACGGGUG | 20.1 | 22.3 |  |  |
| GUACCUUAUGAGAAGGCGAUCAUGAAACAUGAUCGAGGAUAUCAUGAAAACAUGAGGAUCACCCAUGUAUGGGUAUUAUGGUAC |  |  | 49.6 | 17.7 |
| GGAUGACAAAGUCAUCCAUUACGAACAUGAGGAUCACCCAUGUAGGAUAUGCUUCACAAAGUGAAGCAGAAGGACAUGUGUCUU | 30.2 | 154 |  |  |
| UUGUAACGAUUAGGAUAUUAUUAAUAGAACUUUAUGAUAUACAUGAGGAUCACCCAUGUUACUUUUAAGAAGGAAUCGUAUUAU | 24.4 | 18.3 |  |  |
| UUACUCAUGUAAGGAUAUGCAGCCGUUUCGGCUGCAGAAGGUACUAUAAUACAUGAGGAUCACCCAUGUCUUUUGAAUUUAGAC |  |  | 91.4 | 33.3 |
| AUGAGAGCAGGAUAUGCAGGUGUGCCGGAAGAAAGAAGAAGACAUGAGGAUCACCCAUGUAGAAGGGCUAGCCC | 19.1 | 15.6 |  |  |
| ACAUGAGGAUCACCCAUGUUCACAUAGGAUAUUGAUUAUAUUGGUUUUAGAAUAGUAAUUAACCUCAAGAAGGAUGCCAGUUCU |  |  | 13.3 | 10 |
| CAGCGAUAGCUGAAUGGUACAUGGGAGGAUAUGGGUUGAUACAUGAGGAUCACCCAUGUUUAAUACUAGAAGGCCCAUGUACCU |  |  | 316 | 11 |
| GUCCUUUCUGAGGAUAUUAUCUUUUUCGAUUGAUAAGAAGGCAGUACAUGAGGAUCACCCAUGUGGGUUGUCUG | 31 | 131 |  |  |
| GUAGCUACUAUUAUACAUGAGGAUCACCCAUGUUACAUGUGUAAGGAUAUUGAAGUUAUUAUUAUCAAGAAGGUACUAUGCUAC |  |  | 16.2 | 9.54 |
| UAUGGUUAAGUCAGGAUAUACUAAUAGAAAUCUGUGUAGAAGGGACAUGAGGAUCACCCAUGUAUGGUAGUGUU | 68.7 | 75.1 |  |  |

| Sequence | apparent Kd [1] [nM] | apparent Kd [2] [nM] | apparent Kd [3] [nM] | apparent Kd [4] [nM] |
| --- | --- | --- | --- | --- |
| GUCAGCUCGUGAGGAUAUACAACACUGCUUCGGCAGUGUAUUAAGAUCACAUGAGGAUCACCCAUGUAGAAGGCACGAGCUAAU | 15.9 | 267 |  |  |
| AUUAAUAAUCGAGGAUAUCACGUCGAAUAGACGUGAGAAGGCGAUCAUAACAUGAGGAUCACCCAUGUAUUACAUGAAGUUAAU |  |  | 27.5 | 23.9 |
| AGCUGUGGCCGAGGAUAUCUAAACUCAAUAACCGAAAUAUAAUCGGACAUGAGGAUCACCCAUGUAGAGAAGGCGGUCUCAGCA | 34.1 | 71.8 |  |  |
| CUAUCAAGCAAGGAUAUGCAAUUUAUUAUUUAUGCAGAAGGUGCAACAUGAGGAUCACCCAUGUUUCUGGGUUU | 51.5 | 91.5 |  |  |
| CGUUUAUAUAUGGGUUUAUAUUAUGAGGAUAUCAAUAUUUAAUACAUGAGGAUCACCCAUGUUACUGAGAAGGCAUAAUUAACG |  |  |  | 6.99 |
| CAAUUCCGAGGAUAUACAUGAGGAUCACCCAUGUCGGGCCUCAGCGUUUAGCGCCUCAGUAGAAGGCGGGUUUC | 28.3 | 34.8 |  |  |
| UGUUGUAUUACAGGAUAUCUAUGAUUAUUAUUUAGAGAAGGGUAUUCACAUGAGGAUCACCCAUGUAUAUACGAGGAAGUUGUG |  |  | 40.7 | 48.7 |
| ACCUUACAUGAGGAUCACCCAUGUCAGGAUAUCUCGGACGGCUGAAAACCAACCGUCCAGAGAAGGGACGAGGA | 13.1 | 15.2 |  |  |
| ACAUGAUAUGUAGGAUAUCACAUUAAUUGUUUUAUAAUUGUAAUUUGGAUUUGAGAAGGACAUUUACAUGAGGAUCACCCAUGU | 15.9 | 12.1 |  |  |
| GAUAUGUUAGGAUAUCGGAAAACGGCCCACUGGCACGGAAGCGAGAAGGGACAUGAGGAUCACCCAUGUGAAAG | 48.1 | 31.4 |  |  |
| AUACAUGAGGAUCACCCAUGUAAUUAAUUAAUUAAUAAGAUCUAGGAUAUCAGCUCGAAUAGAGCUGAGAAGGAGAUCACAUGU |  |  | 23 | 14.4 |
| AGAAAUUCAGGAUAUACAUGAGGAUCACCCAUGUUUGGCAGAGGCGCCGAGAUCCCACGUAGAAGGGAAAAGAC | 37.1 | 79.9 |  |  |
| UGUAUAUAGGCAGGAUAUACAUGAAUAUAUAUGAUGUAGUAUGAUGUAACAUGAGGAUCACCCAUGUAGAAGGGCCAGUGUAUA | 73.8 | 144 |  |  |
| UGACGGAGCUGAGGAUAUAACAUGAGGAUCACCCAUGUAAGUCUCCAGGAAACUGGAGACAAAUGUUAGAAGGCAGCUCCGUCA | 39.4 | 50.7 |  |  |
| GGAGCACACAUUAACAUGAGGAUCACCCAUGUCAAAAGACAUGAGGAUAUGGUUCCGAAAAGGAUCCAGAAGGCAUGGUGCUCC |  |  | 356 | 15.5 |
| AUGGAUAUCACAGGAUAUGAUAUGGAUACCAUAUCAGAAGGGUGAUCCAUCCUAUGUAAAUACAUGAGGAUCACCCAUGUGUCC |  |  | 15.1 | 31.6 |
| AAAACUCACGUAGGAUAUCAUUCCUUAAGGUAGUGAGAAGGACGUGACUACAUGUCCUAAAACAUGAGGAUCACCCAUGUAGGC | 33.5 | 26.5 |  |  |
| GUUUUUUUUAGUUCAUACUAUUUGAUAGAAGGUGAAAUAUAGACAUGAGGAUCACCCAUGUAAUUCAAGGAUAUGUAGUUACUC |  |  | 40.6 | 32.7 |
